Measured values: ChEMBL document CHEMBL1773005, “The antibacterial ent-eusynstyelamide B and eusynstyelamides D, E, and F from the Arctic bryozoan Tegella cf. spitzbergensis” (J Nat Prod, 2011)
≈ marks a conversion by molar mass, not a printed value.

Tests used:
[1] = system: Candida albicans; assay: Antifungal activity against Candida albicans ATCC 10231 after 48 hrs by microscopy; type: functional; settings: ATCC 10231, 48 h
Outline: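 Yeast grown on potato dextrose agar with 2% glucose at room temperature, suspended in potato dextrose broth and counted in a Bürker chamber. Spores at 2 × 10^5/mL final were mixed with compounds dissolved in water and incubated at 37 C. MIC was the lowest concentration with no visible growth at 48 h, scored microscopically. Duplicates over 2–100 μg/mL; cecropin B (6.25 μM) as positive control.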

[2] = system: Staphylococcus aureus; assay: Antibacterial activity against methicillin-resistant Staphylococcus aureus ATCC 33591 after 24 hrs by microtiter plate assay; type: functional; settings: ATCC 33591, 24 h
Outline: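 Log-phase bacteria at about 5 × 10^5 cells per well in Mueller Hinton broth, 37 C, were mixed with compounds dissolved in water, 2–100 μg/mL, in duplicate. Optical density was monitored continuously. MIC was taken as the lowest concentration giving no change in optical density after 24 h. Cecropin B (25 μM) served as positive control.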

[3] = system: A2058; assay: Anticancer activity against human A2058 cells after 72 hrs by CellTiter-96 cell viability assay; type: functional, cell-based; settings: A2058, 72 h
Outline: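 A-2058 melanoma cells in exponential growth were seeded, incubated 24 h at 37 C, then exposed to compounds for 72 h. Viability was read by CellTiter96 reagent, 1 h colour development, absorbance at 485 nm. Duplicates over 2–100 μg/mL; IC50 determined.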

[4] = system: Staphylococcus aureus; assay: Antibacterial activity against Staphylococcus aureus ATTC 9144 after 24 hrs by microtiter plate assay; type: functional; settings: ATTC 9144, 24 h
Outline: (§1)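 Log-phase cultures grown at 37 C in Mueller Hinton broth, diluted to about 5 × 10^5 cells per well, then mixed 1:1 with compound dissolved in water. Growth followed by continuous optical density reading. MIC taken as the lowest concentration giving no OD change after 24 h at 37 C. Tested in duplicate over 2–100 μg/mL; cecropin B (25 μM) served as positive control.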

[5] = system: Escherichia coli; assay: Antibacterial activity against Escherichia coli ATCC 25922 after 24 hrs by microtiter plate assay; type: functional; settings: ATCC 25922, 24 h; outline: as §1
[6] = system: Corynebacterium glutamicum; assay: Antibacterial activity against Corynebacterium glutamicum ATTC 13032 after 24 hrs by microtiter plate assay; type: functional; settings: ATTC 13032, 24 h; outline: as §1
[7] = system: Pseudomonas aeruginosa; assay: Antibacterial activity against Pseudomonas aeruginosa ATTC 27853 after 24 hrs by microtiter plate assay; type: functional; settings: ATTC 27853, 24 h; outline: as §1

Compound | MIC [1] | MIC [2] | IC50 [3] | MIC [4] | MIC [5] | MIC [6] | MIC [7]
NCCCCNC(=O)[C@@]1(O)[C@H](c2c[nH]c3cc(Br)ccc23)[C@@](O)(Cc2c[nH]c3cc(Br)ccc23)C(=O)N1CCCCN [EUSYNSTYELAMIDE D] | 50 µg/mL (≈ 71 µM) | 20 µg/mL (≈ 28.4 µM) | 57 µM | 12.5 µg/mL (≈ 17.7 µM) | 12.5 µg/mL (≈ 17.7 µM) | 12.5 µg/mL (≈ 17.7 µM) | 25 µg/mL (≈ 35.5 µM)
N=C(N)NCCCCN1C(=O)[C@](O)(Cc2c[nH]c3cc(Br)ccc23)[C@@H](c2c[nH]c3cc(Br)ccc23)[C@]1(O)C(=O)NCCCCN [EUSYNSTYELAMIDE E] | 100 µg/mL (≈ 134 µM) | 20 µg/mL (≈ 26.8 µM) | 114 µM | 12.5 µg/mL (≈ 16.7 µM) | 12.5 µg/mL (≈ 16.7 µM) | 12.5 µg/mL (≈ 16.7 µM) | 25 µg/mL (≈ 33.5 µM)
N=C(N)NCCCCNC(=O)[C@@]1(O)[C@H](c2c[nH]c3cc(Br)ccc23)[C@@](O)(Cc2c[nH]c3cc(Br)ccc23)C(=O)N1CCCCN [EUSYNSTYELAMIDE F] | 50 µg/mL (≈ 67 µM) | > 50 µg/mL | – | 6.25 µg/mL (≈ 8.37 µM) | 12.5 µg/mL (≈ 16.7 µM) | 6.25 µg/mL (≈ 8.37 µM) | 12.5 µg/mL (≈ 16.7 µM)
